Compound activity from PubChem BioAssay.
Sampled rows, rich in hits. Any-hit rate of the full collection: about 6.8%.
core dimer inh: blocks dimerization of HCV core protein; TR-FRET GST/Flag-core106 dimerization, 1536-well; 300,000 tested, 0.33% active; AID 1899; inhibition, % at 5 µM;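 active = inhibition above the mean of all tested compounds plus 3 SD, set per screening campaign, cut at about 45% in these data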
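Assay system: tagged HCV core106 pair (GST and Flag); medium: KF-containing HEPES buffer, pH 7.45, DTT, CHAPS, BSA; also added: Eu donor and XL665 acceptor anti-tag antibodies; dosing: 5 µM single dose; timing: compound-protein-antibody incubation 4 h at 22.5 °C; signal: TR-FRET 671 and 617 nm emission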
PHOSPHO1 inh: inhibitors of human PHOSPHO1 phosphatase. 290,000 tested, 1.1% active. AID 1565. Q8TCT1. recombinant PHOSPHO1, absorbance phosphatase assay. inhibition, % at 13.3 µM; in the data active = inhibition above about 60%
Target sequence (Q8TCT1 whole entry, looked up): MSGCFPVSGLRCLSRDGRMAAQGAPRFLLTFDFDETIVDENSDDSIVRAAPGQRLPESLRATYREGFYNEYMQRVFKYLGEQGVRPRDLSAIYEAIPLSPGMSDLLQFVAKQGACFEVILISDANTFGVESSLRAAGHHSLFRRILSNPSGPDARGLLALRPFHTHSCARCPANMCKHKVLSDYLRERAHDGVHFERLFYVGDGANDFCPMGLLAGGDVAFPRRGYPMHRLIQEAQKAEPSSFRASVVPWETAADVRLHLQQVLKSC
HSF1 inhib: HSF1 inhibition | NIH3T3-HGL HSE-luciferase, MG132-induced, luminescence 8 h; stronger effect = lower value | activity change, negative = inhibition, % at 7.5 µM (by protocol) | 300,000 tested, 0.77% active;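 active = more than half of replicate wells show activity change below -50%, luminescence cut by over half; inconclusive = some wells, but at most half, below -50%; inactive = no replicate well below -50%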;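 note: luciferase reports HSF-1 transcriptional activity via heat shock element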
ALR inh: human ALR oxidase inhibition via reduced H2O2 | 290,000 tested, 3.8% active | P55789 | purified ALR, DTT oxidation, H2O2 HRP-luminol luminescence | AID 485317 | inhibition, % (test concentration not listed);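 active = mean replicate inhibition above about 79%, with every replicate also reaching it, limit read from the data; inconclusive = only one of the two criteria met; inactive = mean below limit and not every replicate reaching it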
Target sequence (P55789 whole entry, looked up): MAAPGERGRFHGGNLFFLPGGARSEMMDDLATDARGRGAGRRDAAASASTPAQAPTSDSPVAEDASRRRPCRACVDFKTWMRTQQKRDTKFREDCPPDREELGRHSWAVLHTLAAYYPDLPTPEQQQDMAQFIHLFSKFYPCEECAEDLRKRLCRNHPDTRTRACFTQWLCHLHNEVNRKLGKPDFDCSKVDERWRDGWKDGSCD
AI-2 QS modul: modulates the Vibrio harveyi AI-2 quorum sensing system. Vibrio harveyi JMH597 AI-2 luminescence/OD600 ratio, 9 h; stronger effect = lower value; strain lacks LuxN and CqsS sensors; 0 = neutral-control median. activity change, % at 7.5 µM. 300,000 tested, 0.4% active. AID 2094; in the data active = activity change below about -75%, passing the limit was not always enough; inconclusive = no clear call, values can overlap the other calls;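 note: luminescence divided by OD600 gain over 9 h not by final OD600 alone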
HSF-1 act: increases HSF-1 driven luciferase reporter signal; NIH3T3-HGL HSF-1 luciferase reporter, MG132, 8 h; 100% = twice DMSO control signal; activation, % at 9 µM; 300,000 tested, 1.7% active;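 active = mean replicate activation of at least 50% with a set share of replicates each reaching 50%; inconclusive = only one of those two conditions met; inactive = mean below 50% and too few replicates reaching it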
A number is an active result; i = inactive; ? = inconclusive; nt = not tested or not shown.

SMILES	core dimer inh	PHOSPHO1 inh	HSF1 inhib	ALR inh	AI-2 QS modul	HSF-1 act
COC(=O)c1[nH]c2ccc(Cl)cc2c1NC(=O)Oc1ccccc1	i	i	i	100	i	i
CCOP(=O)(c1ccccc1)c1nc(-c2ccccc2C)oc1NCc1ccccc1 (stereo unspecified)	i	i	i	i	i	i
O=C(O)c1ccc(N/N=C/C(Br)=C/c2ccccc2)cc1	i	i	i	98.3	-94.3	i
CN(CC(=O)Nc1ccc(N2CCOCC2)cc1)C(=O)COc1ccccc1F	i	i	i	78	i	i
Cc1[nH]c2ccccc2c1-c1csc(NC(=O)CSCC(=O)O)n1	i	i	i	100	i	i
CCN(CC)c1ccc(NC(=S)NCC2CCCO2)cc1 (stereo unspecified)	i	i	i	100	i	i
O=C(Nc1cccnc1)c1ccc(-c2ccccc2)cc1	i	i	i	i	i	66
CCCn1c(Cc2ccccc2)n[nH]c1=S	i	i	i	i	i	i
COc1ccccc1-n1cnnc1SCC(=O)NCC1CCCO1 (stereo unspecified)	i	i	i	i	i	i
COc1ccc(C2CC(c3ccccc3)=NN2c2ccc(N)cc2)cc1 (stereo unspecified)	i	i	i	i	i	i
COc1ccc(Oc2ccc(N/C=C/C(=O)C(C)(C)C)cc2)cc1	i	i	i	i	i	i
CCN(CC(=O)NCc1cccs1)C(=O)c1ccc(S(=O)(=O)Nc2ccccc2F)cc1	i	nt	i	nt	i	i
COc1cc(/C=N/NC(=O)c2nc(-c3ccccc3)n(-c3ccccc3)n2)ccc1O	i	i	i	85	i	i
COc1ccc(N2CCN(c3cc(C)c4ccc(O)cc4n3)CC2)cc1	i	i	i	nt	i	i
CCN(CC1COc2ccccc2O1)C(=S)NC1CC2CCC1C2 (stereo unspecified)	i	i	i	i	i	i
CCS(=O)(=O)N1CCN=C1SCc1ccccc1	i	i	i	i	i	i
Oc1ccc(-c2n[nH]c(=S)n2Cc2ccco2)cc1	i	99.8	i	90.7	i	i
COc1ccc(-c2nc(CS(=O)CC(=O)NCc3cccnc3)c(C)o2)cc1 (stereo unspecified)	i	i	i	99	i	i
[S-]C(=Nc1ccc(Cl)cc1)N[n+]1ccccc1	i	i	i	i	i	i
CCC(=O)Nc1c(S(=O)(=O)c2ccc(C)cc2)c2nc3ccccc3nc2n1C(C)c1ccccc1 (stereo unspecified)	i	i	i	i	i	i
CCc1ccc(NC(=O)/C(C#N)=C/c2ccncc2)cc1	i	i	i	?	i	i
CCc1nnc(NC(=O)CSc2nnc(CSc3nc(C)cc(C)n3)o2)s1	i	94	i	i	i	i
CCCCNC(=O)c1ccc(CS(=O)(=O)c2ccc(C)cc2)o1	i	i	i	79	i	i
CN(CC(=O)Nc1ccc(N2CCOCC2)cc1)CC(=O)Nc1ccc(N2CCOCC2)cc1	i	i	i	i	i	i
Nc1nc(CN2CCCCCC2)nc(Nc2ccccc2)n1	i	i	i	i	i	i
SMILES	core dimer inh	PHOSPHO1 inh	HSF1 inhib	ALR inh	AI-2 QS modul	HSF-1 act
CN(CCOc1ccc(Cl)cc1)C(=O)CN1C(=O)NC2(CCCC2)C1=O	i	nt	i	i	i	i
Cc1cccc(NC(=O)c2nc[nH]c2C(=O)N2CCN(c3ccccc3)CC2)c1	nt	nt	nt	i	nt	nt
O=C(Nc1c(F)cc(F)cc1Br)c1cc(-c2ccc(O)cc2)on1	i	i	i	99	i	i
CCC(C(=O)Nc1cccc(S(=O)(=O)N(C)c2ccccc2)c1)c1ccccc1 (stereo unspecified)	nt	nt	nt	i	nt	nt
CSc1ccccc1OCc1cc(C(=O)NCCn2ccnc2C)no1	i	i	i	i	i	i
Cc1ccc(OC(C)C(=O)N(Cc2cccs2)C2CCS(=O)(=O)C2)cc1C (stereo unspecified)	i	i	i	i	i	i
COc1ccc(N2CCN(C(CNC(=O)C(=O)NCCCO)c3ccco3)CC2)cc1 (stereo unspecified)	i	i	i	86	i	i
COc1ccc(N=Cc2c(O)[nH]c3ccccc23)cc1	i	i	i	i	i	63.2
COc1ccc(OCc2cc(C(=O)NCC(C)Oc3cccnc3)no2)c(Cl)c1 (stereo unspecified)	i	i	i	i	i	i
O=c1oc2ccccc2cc1-c1ccc(O)cc1O	i	i	i	99	i	i
CC(=O)c1c(N2CCN(c3ccccc3)CC2)nc(=S)n(-c2ccccc2)c1C	i	i	i	i	i	i
Cc1c(N(C)S(=O)(=O)c2cc(C(=O)N3CCCC3)ccc2Cl)c(=O)n(-c2ccccc2)n1C	i	i	i	i	i	i
COc1ccc(Cl)cc1NC(=O)C(C)Sc1n[nH]c(N)n1 (stereo unspecified)	i	i	i	i	i	i
CCc1ccc2c(c1)C(c1ccncc1)=NNC(c1ccccc1)=N2	i	i	i	i	i	i
O=C(CN1C(=O)c2ccccc2C1=O)Nc1sc2c(c1C(=O)NCc1ccco1)CCCC2	64.0	i	i	i	i	i
CCOC(=O)C1CCCN(CC(=O)Nc2nccs2)C1 (stereo unspecified)	i	i	i	i	i	i
Cc1ccc(Nc2nc3ccccc3s2)cc1	i	i	i	nt	i	60
CC1CN(C(=O)COC(=O)c2ccc(Cl)nc2)CC(C)O1 (stereo unspecified)	i	i	i	91	i	i
COc1ccc(N2CCN(C(=O)CCS(=O)(=O)c3ccc(OC)cc3)CC2)cc1	i	i	i	79	i	i
CC(=O)c1cccc(NC(=O)CSc2ncc(C(=O)Nc3ccccc3)c(=O)n2C)c1	i	nt	i	99	i	i
c1ccc(-c2ccc(-n3ccnc3)cc2)cc1	i	i	i	i	i	72
COc1cc(SC#N)ccc1N=Cc1c(C)[nH]n(-c2ccc(C)cc2C)c1=O	i	i	i	99	i	i
O=C(CSc1nc(Cc2ccccc2)nc2ccccc12)Nc1ccc2c(c1)OCCO2	i	i	i	i	i	i
CCOc1ccccc1NC(=O)CSc1nc2c(c(=O)n1C)SC(C)C2 (stereo unspecified)	i	i	i	i	i	i
CS(=O)(=O)Nc1ccc(C(=O)Nc2ccccc2-c2ccccc2)cc1	i	i	i	i	i	i
SMILES	core dimer inh	PHOSPHO1 inh	HSF1 inhib	ALR inh	AI-2 QS modul	HSF-1 act
CCOC(=O)c1ccc(CSC(=N)N)o1	i	i	i	99	i	i
COCCN(C(=O)COC(=O)CSc1ccc2ccccc2c1)c1c(N)n(Cc2ccccc2)c(=O)[nH]c1=O	i	nt	i	98.2	i	i
COCc1ccccc1C1=CC(=O)C[C@H](c2ccc(F)cc2)C1	nt	nt	nt	i	nt	nt
c1ccc2c(c1)oc1c(NCCCn3ccnc3)ncnc12	i	71.6	i	i	i	i
CCCCc1nnc(SC(C)C(=O)Nc2nccs2)n1C (stereo unspecified)	i	i	i	i	i	i
CCCCCCNC(=O)N[C@H](C(=O)NCCC[C@H]1CN2C(=NC[C@H]2C)N1CCC(c1ccccc1)c1ccccc1)C(C)O (stereo partly specified)	i	i	nt	i	nt	nt
O=C(COC(=O)c1cccs1)Nc1nc(-c2ccccc2)cs1	i	i	i	88	i	i
O=[N+]([O-])c1ccc(N/N=C2\CC3CC=CC23)cc1 (stereo unspecified)	i	i	i	96	i	i
